Test results taken from ChEMBL document CHEMBL5346886 (Eur J Med Chem, 2023).
Values after ≈ are worked out from the molar mass of the structure shown. Active and inactive are the calls of the source. The rule behind the calls is not given here.

Columns and labels:
Murine hepatitis virus [1] = assay: Antiviral activity against Murine hepatitis virus-A59 infected in mouse L929 cells assessed as reduction in viral copy upto 200 uM pre-infected with cell for 1 hrs followed by compound addition and measured after 48 hrs by RT-qPCR analysis; format: functional, organism-based
Method in brief: (§1)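 L929 cells in DMEM with 10% FBS were seeded for 24 h to 80% confluence and washed thrice with serum-free medium. Cells were infected with MHV-A59 at MOI 0.01 for 1 h at 37 °C, then compound was added, with DMSO as the blank control. After 48 h at 37 °C, cells and supernatants were taken for qRT-PCR of viral copies. Inhibition was calculated from copy number and fitted for EC50.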

Murine hepatitis virus [2] = assay: Antiviral activity against Murine hepatitis virus-A59 infected in mouse L929 cells assessed as reduction in viral copy pre-infected with cell for 1 hrs followed by compound addition and measured after 48 hrs in the presence of remdesivir by RT-qPCR analysis; format: functional, organism-based; method in brief: as §1
[3] = Tmax in Sprague-Dawley rat at 25 mg/kg, po administered as single dose and measured at 0.25 to 24 hrs by LC-MS/MS analysis; format: ADME, organism-based; conditions: in vivo, time 0.25-24 hrs
[4] = Cmax in Sprague-Dawley rat at 25 mg/kg, po administered as single dose and measured at 0.25 to 24 hrs by LC-MS/MS analysis; format: ADME, organism-based; parameters: dose 25 mg/kg, time 0.25-24 hrs, route po; conditions: in vivo
[5] = AUC (0 to infinity) in Sprague-Dawley rat at 25 mg/kg, po administered as single dose and measured at 0.25 to 24 hrs by LC-MS/MS analysis; format: ADME, organism-based; parameters: time upper 24 hrs, time lower 0.25 hrs, dose 25 mg/kg, route po; conditions: in vivo
[6] = Oral bioavailability in Sprague-Dawley rat at 25 mg/kg administered as single dose and measured at 0.25 to 24 hrs by LC-MS/MS analysis; format: ADME, organism-based; conditions: in vivo, time 0.25-24 hrs
[7] = Tmax in Sprague-Dawley rat at 5 mg/kg, iv administered as single dose and measured at 0.083 to 24 hrs by LC-MS/MS analysis; format: ADME, organism-based; conditions: in vivo, time 0.083-24 hrs
[8] = Cmax in Sprague-Dawley rat at 5 mg/kg, iv administered as single dose and measured at 0.083 to 24 hrs by LC-MS/MS analysis; format: ADME, organism-based; parameters: dose 5 mg/kg, time 0.083-24 hrs, route iv; conditions: in vivo
[9] = AUC (0 to infinity) in Sprague-Dawley rat at 5 mg/kg, iv administered as single dose and measured at 0.083 to 24 hrs by LC-MS/MS analysis; format: ADME, organism-based; parameters: time upper 24 hrs, dose 5 mg/kg, time lower 0.083 hrs, route iv; conditions: in vivo
Murine hepatitis virus [10] = assay: Antiviral activity against murine hepatitis virus-A59 infected in BALB/c mouse assessed as inhibition of viral replication in liver at 70 mg/kg, po administered once daily one hour post infection and measured after 3 days by qRT-PCR analysis; format: functional, organism-based; conditions: time 3.0 day
Method in brief: (§2)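 SPF male BALB/c mice aged 3–4 weeks were put under isoflurane and inoculated intranasally with 30 μL MHV-A59 (TCID50 = 10−7.125/100 μL) in PBS. Oral dosing once daily in 15% Cremophor EL/82.5% PBS/2.5% DMSO started at 1 hpi and ran for four days; groups had 12 mice. At 3 dpi, 4 mice per group were killed and lung and liver M-gene copies measured by qRT-PCR.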

Murine hepatitis virus [11] = assay: Antiviral activity against murine hepatitis virus-A59 infected in BALB/c mouse assessed as inhibition of viral replication in lungs at 70 mg/kg, po administered once daily one hour post infection and measured after 3 days by qRT-PCR analysis; format: functional, organism-based; conditions: time 3.0 day; method in brief: as §2
Murine hepatitis virus [12] = assay: Antiviral activity against murine hepatitis virus-A59 infected in BALB/c mouse assessed as reduction in TNF-alpha production in liver at 70 mg/kg, po administered once daily one hour post infection and measured after 3 days by ELISA analysis; format: functional, organism-based; conditions: time 3.0 day
Method in brief: (§3)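 MHV-A59 was inoculated intranasally into male BALB/c mice (30 μL, TCID50 = 10−7.125/100 μL), with oral dosing once daily from 1 hpi for four days. At 3 dpi, 0.1 g lung or liver from 4 mice per group was homogenized in 0.9 mL water at 4 °C and centrifuged. Supernatant IFN-β was read by ELISA; TNF-α, IFN-γ, IL-1β, IL-6 and CXCL10 by multi-analyte kit, with OD 450 nm against standards.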

Murine hepatitis virus [13] = assay: Antiviral activity against murine hepatitis virus-A59 infected in BALB/c mouse assessed as reduction in IL-1beta production in liver at 70 mg/kg, po administered once daily one hour post infection and measured after 3 days by ELISA analysis; format: functional, organism-based; conditions: time 3.0 day; method in brief: as §3
Murine hepatitis virus [14] = assay: Antiviral activity against murine hepatitis virus-A59 infected in BALB/c mouse assessed as reduction in IL6 production in liver at 70 mg/kg, po administered once daily one hour post infection and measured after 3 days by ELISA analysis; format: functional, organism-based; conditions: time 3.0 day; method in brief: as §3
Murine hepatitis virus [15] = assay: Antiviral activity against murine hepatitis virus-A59 infected in BALB/c mouse assessed as reduction in IFN-gamma production in liver at 70 mg/kg, po administered once daily one hour post infection and measured after 3 days by ELISA analysis; format: functional, organism-based; conditions: time 3.0 day; method in brief: as §3
Murine hepatitis virus [16] = assay: Antiviral activity against murine hepatitis virus-A59 infected in BALB/c mouse assessed as reduction in CXCL10 production in liver at 70 mg/kg, po administered once daily one hour post infection and measured after 3 days by ELISA analysis; format: functional, organism-based; conditions: time 3.0 day; method in brief: as §3
Murine hepatitis virus [17] = assay: Antiviral activity against murine hepatitis virus-A59 infected in BALB/c mouse assessed as reduction in IFN-beta production in liver at 70 mg/kg, po administered once daily one hour post infection and measured after 3 days by ELISA analysis; format: functional, organism-based; conditions: time 3.0 day; method in brief: as §3
Murine hepatitis virus [18] = assay: Antiviral activity against Murine hepatitis virus-A59 infected in mouse L929 cells assessed as reduction in viral copy pre-infected with cell for 1 hrs followed by compound addition and measured after 48 hrs by RT-qPCR analysis; format: functional, organism-based; conditions: Murine coronavirus
Method in brief: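 L929 cells in DMEM with 10% FBS were washed serum-free at 80% confluence and infected with MHV-A59 at MOI 0.01 for 1 h at 37 °C. Compounds were added at 0.1–100 μmol/L, with DMSO as blank control. After 48 h at 37 °C, the viral M gene in supernatant was measured by qRT-PCR. Percent inhibition was derived from copy number and EC50 from curve fitting.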

[19] = MRT (0 to infinity) in Sprague-Dawley rat at 25 mg/kg, po administered as single dose and measured at 0.25 to 24 hrs by LC-MS/MS analysis; format: ADME, organism-based; conditions: in vivo, time 0.25-24 hrs
[20] = MRT (0 to infinity) in Sprague-Dawley rat at 5 mg/kg, iv administered as single dose and measured at 0.083 to 24 hrs by LC-MS/MS analysis; format: ADME, organism-based; conditions: in vivo, time 0.083-24 hrs
Murine hepatitis virus [21] = assay: Antiviral activity against murine hepatitis virus-A59 infected in BALB/c mouse assessed as inhibition of viral replication in liver at 100 mg/kg, po administered once daily one hour post infection and measured after 3 days by qRT-PCR analysis; format: functional, organism-based; conditions: time 3.0 day; method in brief: as §2
Murine hepatitis virus [22] = assay: Antiviral activity against murine hepatitis virus-A59 infected in BALB/c mouse assessed as inhibition of viral titer in liver at 100 mg/kg, po administered once daily one hour post infection and measured after 3 days by qRT-PCR analysis; format: functional, organism-based; conditions: time 3.0 day; method in brief: as §2
Murine hepatitis virus [23] = assay: Antiviral activity against murine hepatitis virus-A59 infected in BALB/c mouse assessed as inhibition of viral replication in lungs at 100 mg/kg, po administered once daily one hour post infection and measured after 3 days by qRT-PCR analysis; format: functional, organism-based; conditions: time 3.0 day; method in brief: as §2
Murine hepatitis virus [24] = assay: Antiviral activity against murine hepatitis virus-A59 infected in BALB/c mouse assessed as alleviation of interstitial pneumonia in lungs at 100 mg/kg, po administered once daily one hour post infection and measured after 3 days by H&E staining based analysis; format: functional, organism-based; conditions: time 3.0 day
Method in brief: (§4)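 In male BALB/c mice (3–4 weeks), MHV-A59 was given intranasally (30 μL, TCID50 = 10−7.125/100 μL). Oral dosing once daily in a Cremophor EL/PBS/DMSO vehicle began at 1 hpi and lasted four days. At 3 dpi, lungs and livers from 4 mice per group were fixed in zinc formalin and paraffin-embedded. Sections of about 4 μm were stained with H&E and examined at 200× and 400×.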

Murine hepatitis virus [25] = assay: Antiviral activity against murine hepatitis virus-A59 infected in BALB/c mouse assessed as alleviation of thickened alveolar septa in lungs at 100 mg/kg, po administered once daily one hour post infection and measured after 3 days by H&E staining based analysis; format: functional, organism-based; conditions: time 3.0 day; method in brief: as §4
Murine hepatitis virus [26] = assay: Antiviral activity against murine hepatitis virus-A59 infected in BALB/c mouse assessed as alleviation of lymphocytes infiltration in lungs at 100 mg/kg, po administered once daily one hour post infection and measured after 3 days by H&E staining based analysis; format: functional, organism-based; conditions: time 3.0 day; method in brief: as §4
Murine hepatitis virus [27] = assay: Antiviral activity against murine hepatitis virus-A59 infected in BALB/c mouse assessed as alleviation of necrotic debris in lungs at 100 mg/kg, po administered once daily one hour post infection and measured after 3 days by H&E staining based analysis; format: functional, organism-based; conditions: time 3.0 day; method in brief: as §4
Murine hepatitis virus [28] = assay: Antiviral activity against murine hepatitis virus-A59 infected in BALB/c mouse assessed as reduction in mortality at 100 mg/kg, po administered once daily one hour post infection and measured after 23 days; format: functional, organism-based; conditions: time 23.0 day
Method in brief: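 After intranasal MHV-A59 inoculation (30 μL, TCID50 = 10−7.125/100 μL), 3–4-week-old male BALB/c mice received oral drug or vehicle once daily from 1 hpi for four days, 12 per group. The remaining mice were monitored daily for body weight, clinical signs and death until 23 dpi; survival curves were plotted.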

[29] = Stability in human plasma assessed as half-life; format: ADME, cell-free
[30] = Solubility of the compound; format: physicochemical
Murine hepatitis virus [31] = assay: Potency index, ratio of GS-441524 EC50 to test compound EC50 for antiviral activity against Murine hepatitis virus-A59 infected in mouse L929 cells assessed as reduction in viral copy pre-infected with cell for 1 hrs followed by compound addition and measured after 48 hrs by RT-qPCR analysis; format: functional

CC(C)Cc1ccc(C(C)C(=O)O)cc1 (stereo not given) [IBUPROFEN]
Activity (Murine hepatitis virus [1]): inactive | Activity (Murine hepatitis virus [2]): inactive | Tmax [3]: 0.67 h | Cmax [4]: 80.2 µM | AUC [5]: 263 uM.hr/L | F [6]: 78.42% | Tmax [7]: 1.8 min | Cmax [8]: 41.8 µM | AUC [9]: 67.1 uM.hr/L | Activity (Murine hepatitis virus [10]): inactive | Activity (Murine hepatitis virus [11]): inactive | Activity (Murine hepatitis virus [12]): inactive | Activity (Murine hepatitis virus [13]): inactive | Activity (Murine hepatitis virus [14]): inactive | Activity (Murine hepatitis virus [15]): inactive | Activity (Murine hepatitis virus [16]): inactive | Activity (Murine hepatitis virus [17]): inactive

N#C[C@@]1(c2ccc3c(N)ncnn23)O[C@H](CO)C(O)C1O (single isomer, unassigned) [GS-441524]
EC50 (Murine hepatitis virus [18]): 10 µM | Cmax [4]: 7.75 µM | AUC [5]: 22.6 uM.hr/L | MRT [19]: 3.16 h | F [6]: 60.31% | Cmax [8]: 5.67 µM | AUC [9]: 7.51 uM.hr/L | MRT [20]: 1.28 h | Activity (Murine hepatitis virus [21]): Active | Activity (Murine hepatitis virus [22]): Active | Activity (Murine hepatitis virus [23]): Active | Activity (Murine hepatitis virus [24]): inactive | Activity (Murine hepatitis virus [25]): inactive | Activity (Murine hepatitis virus [26]): inactive | Activity (Murine hepatitis virus [27]): inactive | Activity (Murine hepatitis virus [28]): Active

COc1ccc2c(c1)c(CC(=O)OC[C@H]1O[C@@](C#N)(c3ccc4c(N)ncnn34)[C@H](O)[C@@H]1O)c(C)n2C(=O)c1ccc(Cl)cc1
EC50 (Murine hepatitis virus [18]): 10.1 µM | t1/2 [29]: 2.8345 h | solubility [30]: 0.1 µM (≈ 0.0631 µg/mL)

N#C[C@@]1(c2ccc3c(N)ncnn23)O[C@H](COC(=O)Cc2ccccc2Nc2c(Cl)cccc2Cl)[C@@H](O)[C@H]1O
EC50 (Murine hepatitis virus [18]): 6.4 µM | t1/2 [29]: 3.186 h | solubility [30]: 3.7 µM (≈ 2.11 µg/mL)

CCC(CC)COC(=O)[C@H](C)N[P@](=O)(OC[C@H]1O[C@@](C#N)(c2ccc3c(N)ncnn23)[C@H](O)[C@@H]1O)Oc1ccccc1
EC50 (Murine hepatitis virus [18]): 1.82 µM

COc1ccc2cc([C@H](C)C(=O)OC[C@H]3O[C@@](C#N)(c4ccc5c(N)ncnn45)[C@H](O)[C@@H]3O)ccc2c1
EC50 (Murine hepatitis virus [18]): 8.65 µM | t1/2 [29]: 3.0328 h | solubility [30]: 155 µM (≈ 78 µg/mL)

CC(C(=O)OC[C@H]1O[C@@](C#N)(c2ccc3c(N)ncnn23)[C@H](O)[C@@H]1O)c1cccc(Oc2ccccc2)c1 (stereo not given in full)
EC50 (Murine hepatitis virus [18]): 1.27 µM | Ratio EC50 (Murine hepatitis virus [31]): 8 | t1/2 [29]: 2.8218 h | solubility [30]: 29 µM (≈ 15 µg/mL)

CC(C(=O)OC[C@H]1O[C@@](C#N)(c2ccc3c(N)ncnn23)[C@H](O)[C@@H]1O)c1cccc(C(=O)c2ccccc2)c1 (stereo not given in full)
EC50 (Murine hepatitis virus [18]): 4.17 µM | t1/2 [29]: 3.3197 h | solubility [30]: 1070 µM (≈ 566 µg/mL)
